E-sel inducer = E-selectin induction on HUVECs. P16581. HUVEC E-selectin immunofluorescence imaging; normalized: neutral wells 0, TNF-alpha wells 100. activation, % at 7.58 µM. 0.37% of 260,000 active. AID 686992;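 active means mean E-selectin-positive cell signal at least 10% of the positive control, reached in at least 60% of replicates, without over 20% cell loss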
Target sequence (P16581 whole entry, looked up): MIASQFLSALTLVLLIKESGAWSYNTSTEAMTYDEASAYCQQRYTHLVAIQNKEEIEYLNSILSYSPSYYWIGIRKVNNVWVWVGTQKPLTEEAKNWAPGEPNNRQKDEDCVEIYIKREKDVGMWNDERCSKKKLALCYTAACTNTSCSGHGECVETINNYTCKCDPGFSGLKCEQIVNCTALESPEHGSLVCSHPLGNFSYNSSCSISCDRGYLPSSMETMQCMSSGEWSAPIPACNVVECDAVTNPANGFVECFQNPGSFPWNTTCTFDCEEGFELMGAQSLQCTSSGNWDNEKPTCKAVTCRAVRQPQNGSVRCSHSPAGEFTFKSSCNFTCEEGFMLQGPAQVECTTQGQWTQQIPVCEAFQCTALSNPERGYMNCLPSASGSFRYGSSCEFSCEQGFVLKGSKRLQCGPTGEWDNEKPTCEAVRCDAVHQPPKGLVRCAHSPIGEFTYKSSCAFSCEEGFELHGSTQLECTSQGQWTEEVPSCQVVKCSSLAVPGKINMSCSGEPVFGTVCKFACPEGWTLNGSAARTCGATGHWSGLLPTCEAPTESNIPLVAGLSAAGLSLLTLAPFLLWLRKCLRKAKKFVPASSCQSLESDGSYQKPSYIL
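assay system = HUVEC, human umbilical vein endothelial cells | input = 3,000 HUVEC seeded per well | medium = EGM-2 growth medium on 0.1% gelatin-coated wells | dosing = one compound dose added by pin transfer | signal = immunofluorescence imaging | read-out basis = % PE-positive cells | control set = TNF-alpha, DMSO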
Statin myotox sup = suppression of simvastatin myotoxicity | rescue of ATP level, % at 7.49 µM | 0.78% of 330,000 active | C2C12 myotubes + simvastatin, ATP luminescence, 48 h; scaled: DMSO 0, geranylgeraniol control 100;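 active means mean ATP rescue above about 67%, or every replicate alone reaching that limit, limit read from the data, passing the limit was not always enough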;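 further: myotubes were challenged with 10 µM simvastatin during compound exposure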
PglD inh = inhibitors of Campylobacter jejuni PglD acetyltransferase. purified PglD enzyme, DTNB colorimetric CoA detection. inhibition, % at 12.5 µM. 0.098% of 360,000 active. AID 602405; in the data active means inhibition above about 16%, passing the limit was not always enough
Xi reactivation = reactivates the inactive X chromosome in mouse fibroblasts | XiGFP mouse fibroblasts, % GFP-positive cells imaging, 3 d; cells co-treated with 5-aza-dC sensitizer; scaled so ellipticine positive control = 100% | activation, % at 7.58 µM | 0.055% of 360,000 active;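 active means mean normalized replicate activation at least 10% and every replicate at or above 10%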;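 further: 0% = median of on-plate neutral control wells and 100% = ellipticine 6 µM median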
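Assay system: SV40-immortalized XiGFP fibroblast cells, line 68-5-11; buffer or medium: DMEM plus 5-aza-dC sensitizer; compound: one concentration, pinned; timing: compounds 3 days, fix/stain 15 min at room temperature; benchmarks: positive control ellipticine, 6 µM final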
FGF22 binding = binders of recombinant human FGF22 by thermal shift; AID 651658; SYPRO orange fluorescence; percent of sucrose octasulfate shift, DMSO zero; Q9HCT0; activity (Tm shift, normalised), % at 9.99 µM; 1.5% of 340,000 active;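 active means mean Tm shift, scaled 0 neutral to 100 positive control, at about 1.3% or above, every replicate too, limit read from the data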
DENV2 CPE rescue = protects cells from dengue virus 2 cytopathic effect. DENV2-infected cells, cytopathic effect rescue, plate reader. CPE inhibition, % at 9.99 µM. 1.7% of 350,000 active. AID 651640; in the data active means CPE inhibition above about 20%, passing the limit was not always enough; tested in BHK-21 cells;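 further: 0% = median of neutral control wells and 100% = median of positive control wells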
The depositor's hits bear a star. The list is not random: actives were taken first. Their share in the collection is about 3.3%.

How did O=C(O)CCCNC(=O)/C=C/c1ccco1 do in these assays?
Xi reactivation: 0; FGF22 binding: 44*; DENV2 CPE rescue: 4

Results for Cc1noc(C)c1S(=O)(=O)Nc1ccc2c(c1)C(=O)N([C@H](C)CO)C[C@H](C)[C@H](CN(C)C(=O)Nc1ccccc1)OCCCC[C@H](C)O2 ?
E-sel inducer: 0; PglD inh: 8; Xi reactivation: 0; FGF22 binding: 0; DENV2 CPE rescue: 33*

What do the screens show for `O=C(/C=C/c1c(Cl)nc2ccccn12)Nc1ccc(F)cc1`?
Xi reactivation: 0; FGF22 binding: 44*; DENV2 CPE rescue: -3

What do the screens show for `C[C@H]1CN([C@@H](C)CO)C(=O)c2cc(NC(=O)Cn3cnnn3)ccc2O[C@H]1CN(C)S(=O)(=O)c1ccccc1`?
E-sel inducer: 36*; Statin myotox sup: 16; Xi reactivation: 0; FGF22 binding: 0; DENV2 CPE rescue: -7

What do the screens show for `COCC#Cc1ccc2c(c1)O[C@@H](CN(C)Cc1ccc(F)cc1)[C@H](C)CN([C@@H](C)CO)S2(=O)=O`?
E-sel inducer: 0; Statin myotox sup: -44; PglD inh: 2; Xi reactivation: -1; FGF22 binding: 0; DENV2 CPE rescue: -8

How did COCCN(C(=O)CCc1nnc(CCc2c[nH]c3ccccc23)o1)C(C)C do in these assays?
Xi reactivation: 0; FGF22 binding: 44*; DENV2 CPE rescue: -4

Results for C[C@@H]1CN([C@H](C)CO)C(=O)c2cc(NS(=O)(=O)c3ccccc3)ccc2O[C@@H](C)CCCCO[C@H]1CN(C)Cc1ccc(Cl)c(Cl)c1 ?
E-sel inducer: 0; PglD inh: 4; Xi reactivation: -1; FGF22 binding: 1; DENV2 CPE rescue: 23*

How did O=C(c1cccnc1)N1C[C@H]2[C@@H](c3ccccc31)[C@@H](CO)N2C(=O)Nc1ccccc1 do in these assays?
E-sel inducer: 0; Statin myotox sup: 6; PglD inh: 0; Xi reactivation: 0; FGF22 binding: 1; DENV2 CPE rescue: inconclusive

What do the screens show for `CC(C)c1cn(CC[C@H]2CC[C@H](NC(=O)C3CCCC3)[C@@H](CO)O2)nn1`?
E-sel inducer: 0; Statin myotox sup: -3; PglD inh: 5; Xi reactivation: 0; FGF22 binding: 0; DENV2 CPE rescue: 18

How did C[C@H]1CCCCO[C@H](CN(C)C(=O)CCC(F)(F)F)[C@@H](C)CN([C@@H](C)CO)C(=O)c2cc(NS(=O)(=O)c3cn(C)cn3)ccc2O1 do in these assays?
E-sel inducer: 0; PglD inh: 3; Xi reactivation: 0; FGF22 binding: 0; DENV2 CPE rescue: -1

Results for COc1cccc(CNC(=O)C[C@H]2C=C[C@@H](NC(C)=O)[C@H](CO)O2)c1 ?
E-sel inducer: 0; Statin myotox sup: -1; PglD inh: 4; Xi reactivation: 0; FGF22 binding: 0; DENV2 CPE rescue: -2

What do the screens show for `C[C@@H]1CCCCO[C@H](CN(C)C(=O)C2CCCCC2)[C@@H](C)CN([C@@H](C)CO)C(=O)c2cc(NC(=O)NC3CCCCC3)ccc2O1`?
Statin myotox sup: 12; PglD inh: 3; Xi reactivation: 0; FGF22 binding: -1; DENV2 CPE rescue: -4

Results for O=[N+]([O-])c1ccc(N/N=C/c2cccc(O)c2)cc1 ?
E-sel inducer: 0; Statin myotox sup: 13; PglD inh: 10; Xi reactivation: 0; FGF22 binding: 0; DENV2 CPE rescue: -2

How did CCCNC(=O)N1CC2(CCN(CC3CCCC3)CC2)c2c([nH]c3cc(OC)ccc23)[C@@H]1CO do in these assays?
E-sel inducer: 0; Xi reactivation: 0; FGF22 binding: 0; DENV2 CPE rescue: 30*

How did O=[N+]([O-])c1ccccc1S(=O)(=O)Nc1ccc(S(=O)(=O)Nc2nccs2)cc1 do in these assays?
Statin myotox sup: 2; PglD inh: 3; Xi reactivation: 0; FGF22 binding: -1; DENV2 CPE rescue: inconclusive

What do the screens show for `COC(=O)C1C(c2ccc(N(C)C)cc2)C(C(=O)OC)S(=O)(=O)CS1(=O)=O` (stereo not given)?
E-sel inducer: 0; Xi reactivation: 0; FGF22 binding: 43*

How did CC(OC(=O)c1cccc(S(=O)(=O)N2CCCCC2)c1)C(=O)NCC1CCCCC1 (stereo not given) do in these assays?
E-sel inducer: 0; Statin myotox sup: 0; PglD inh: 1; Xi reactivation: 0; FGF22 binding: 0; DENV2 CPE rescue: -7

How did O=C(C[C@@H]1C=C[C@H](NS(=O)(=O)c2ccccc2F)[C@H](CO)O1)NCCCN1CCOCC1 do in these assays?
E-sel inducer: 0; Statin myotox sup: 12; PglD inh: 1; Xi reactivation: 5; FGF22 binding: 0; DENV2 CPE rescue: -1

How did O=C(Cc1ccccn1)NCC[C@H]1CC[C@@H](NC(=O)c2ccccc2F)[C@@H](CO)O1 do in these assays?
E-sel inducer: 0; Statin myotox sup: 2; PglD inh: 3; Xi reactivation: -1; FGF22 binding: 1; DENV2 CPE rescue: 40*

Results for C[C@H](O)C#Cc1ccc([C@H]2[C@H](CO)N3CCCCN(C(=O)c4ccncc4)C[C@@H]23)cc1 ?
E-sel inducer: 0; Statin myotox sup: -9; PglD inh: 6; Xi reactivation: 0; FGF22 binding: 0; DENV2 CPE rescue: -1

How did O=C(C[C@@H]1CC[C@H]2[C@@H](COC[C@H](O)CN2Cc2ccc(F)cc2)O1)NCCc1ccccc1 do in these assays?
E-sel inducer: 0; Statin myotox sup: 28; PglD inh: -2; Xi reactivation: 0; FGF22 binding: 0; DENV2 CPE rescue: -9

How did O=C(Cc1ccccc1)Nc1ccc(N2CCCC2)cc1 do in these assays?
Statin myotox sup: -19; PglD inh: 4

Results for C[C@@H]1CCCCO[C@@H](CN(C)Cc2ccc(C(F)(F)F)cc2)[C@@H](C)CN([C@H](C)CO)C(=O)c2cc(NC(=O)c3ccccc3)ccc2O1 ?
E-sel inducer: 0; PglD inh: -1; Xi reactivation: 3; FGF22 binding: 0; DENV2 CPE rescue: 25*
